Assay results taken from ChEMBL document CHEMBL1287727, “Structure and biological evaluation of novel cytotoxic sterol glycosides from the marine red alga Peyssonnelia sp” (Bioorg Med Chem, 2010).
pIC50: −log10 of the molar value. Values after ≈ are worked out from the molar mass of the structure shown. Active and inactive are the calls of the source. The rule behind the calls is not given here.

Columns and labels:
PC-3 = assay: Cytotoxicity against human PC3 cells after 72 hrs by MTS assay; format: functional, cell-based; details: PC-3, 72 h
BT-549 = assay: Cytotoxicity against human BT549 cells after 72 hrs by MTS assay; format: functional, cell-based; details: BT-549, 72 h
DU-4475 = assay: Cytotoxicity against human DU4475 cells after 72 hrs by MTS assay; format: functional, cell-based; details: DU-4475, 72 h
CCRF-CEM = assay: Cytotoxicity against human CCRF-CEM cells after 72 hrs by MTS assay; format: functional, cell-based
[1] = Cell cycle arrest in human A2780DDP cells at 10 uM after 48 hrs using propidium iodine staining by flow cytometry; format: functional, cell-based
In short: (§1)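 A2780/DDP-S ovarian cancer cells were treated at 1.0, 3.0 and 10 µM for 24 or 48 h. DNA was stained with propidium iodide and cell-cycle distribution was analysed by flow cytometry.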

Enterococcus faecium = assay: Antibacterial activity against vancomycin-resistant Enterococcus faecium ATCC 700221; format: functional
[2] = Cytotoxicity against human A2780DDP cells after 72 hrs by MTS assay; format: functional, cell-based
Plasmodium falciparum = assay: Antimalarial activity against Plasmodium falciparum; format: functional, organism-based
In short: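 Parasite proliferation was read out with a SYBR Green-based assay.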

A549 = assay: Cytotoxicity against human A549 cells after 72 hrs by MTS assay; format: functional, cell-based; details: A549, 72 h
[3] = tested on: Mycobacterium tuberculosis; assay: Antimicrobial activity against Mycobacterium tuberculosis H37Rv by microplate alamar blue assay; format: functional, organism-based
In short: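 M. tuberculosis H37Rv (ATCC 27294) tested by microplate alamar blue assay.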

Candida albicans = assay: Antifungal activity against amphotericin-resistant Candida albicans ATCC 90873; format: functional
HCT-116 = assay: Cytotoxicity against human HCT116 cells after 72 hrs by MTS assay; format: functional, cell-based; details: HCT-116, 72 h
[4] = Cell cycle arrest in human A2780DDP cells at 10 uM after 24 hrs using propidium iodine staining by flow cytometry; format: functional, cell-based; in short: as §1
Homo sapiens [5] = species on record: Homo sapiens; assay: Induction of apoptosis in human A2780DDP cells assessed as PARP cleavage at 10 uM after 48 hrs by flow cytometry; format: functional, cell-based
MDA-MB-231 = assay: Cytotoxicity against human MDA-MB-231 cells after 72 hrs by MTS assay; format: functional, cell-based; details: MDA-MB-231, 72 h
[6] = Cytotoxicity against human LNCaP-FGC cells after 72 hrs by MTS assay; format: functional, cell-based; details: LNCaP-Clone-FGC
DU-145 = assay: Cytotoxicity against human DU145 cells after 72 hrs by MTS assay; format: functional, cell-based; details: DU-145, 72 h
MDA-MB-468 = assay: Cytotoxicity against human MDA-MB-468 cells after 72 hrs by MTS assay; format: functional, cell-based; details: MDA-MB-468, 72 h
Staphylococcus aureus = assay: Antibacterial activity against methicillin-resistant Staphylococcus aureus ATCC 33591; format: functional
Homo sapiens [7] = species on record: Homo sapiens; assay: Induction of apoptosis in human A2780DDP cells assessed as PARP cleavage at 10 uM after 24 hrs by flow cytometry; format: functional, cell-based
In short: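 A2780/DDP-S ovarian cancer cells were exposed at 1.0, 3.0 and 10 µM for 24 or 48 h. Apoptosis was scored by flow cytometry as the presence of cleaved PARP, a marker of caspase activation.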

| SMILES | pIC50 (PC-3) | pIC50 (BT-549) | pIC50 (DU-4475) | pIC50 (CCRF-CEM) | Activity [1] | Activity (Enterococcus faecium) [µg/mL] | pIC50 [2] | pIC50 (Plasmodium falciparum) | pIC50 (A549) | pIC50 [3] | MIC (Candida albicans) [µg/mL] | pIC50 (HCT-116) | Activity [4] | Activity (Homo sapiens [5]) | pIC50 (MDA-MB-231) | pIC50 [6] | pIC50 (DU-145) | pIC50 (MDA-MB-468) | Activity (Staphylococcus aureus) [µg/mL] | Activity (Homo sapiens [7]) |
| --- | --- | --- | --- | --- | --- | --- | --- | --- | --- | --- | --- | --- | --- | --- | --- | --- | --- | --- | --- | --- |
| CC(=O)N[C@H]1[C@H](OC[C@]23CCC(=O)C=C2CC[C@@H]2[C@@H]3CC[C@]3(C)[C@@H]([C@H](C)CCCC(C)C)CC[C@@H]23)O[C@H](CO)[C@@H](O)[C@@H]1O | 5.62 | 5.91 | 5.61 | 5.84 | inactive | 12.5 | 5.87 | < 4.40 | 6.01 | < 4.40 | 25 (≈ 41.4 µM) | 5.65 | inactive | inactive | 6.00 | 5.83 | 5.87 | 6.15 | 3.1 |  |
| CC(C)CCC[C@@H](C)[C@H]1CC[C@H]2[C@@H]3CCC4=C[C@@H](O)CC[C@]4(C)[C@H]3CC[C@]12C | < 4.60 |  | < 4.60 |  |  |  |  |  |  |  |  | < 4.60 |  |  | < 4.60 | < 4.60 | < 4.60 | < 4.60 |  |  |
| CC(=O)N[C@H]1[C@H](OC[C@]23CC[C@H](O)C=C2CC[C@@H]2[C@@H]3CC[C@]3(C)[C@@H]([C@H](C)CCCC(C)C)CC[C@@H]23)O[C@H](CO)[C@@H](O)[C@@H]1O | 5.02 | 5.00 | 5.21 | 4.97 |  |  | 5.05 |  | < 4.60 |  |  | < 4.60 |  |  | 4.99 | 4.67 | < 4.60 | 5.15 |  |  |
| CC(C)CCC[C@@H](C)[C@H]1CC[C@H]2[C@@H]3CCC4=CC(=O)CC[C@]4(C)[C@H]3CC[C@]12C [4-CHOLESTEN 3-ONE] | < 4.60 |  | 5.17 |  |  |  |  |  |  |  |  | 5.02 |  |  | 4.87 | 5.22 | 4.69 | 5.22 |  |  |
| CC(C)CCC[C@@H](C)[C@H]1CC[C@H]2[C@@H]3CCC4=C[C@@H](O)CC[C@]4(CO[C@@H]4O[C@H](CO)[C@@H](O)[C@H](O)[C@H]4O)[C@H]3CC[C@]12C | < 4.60 | 4.93 | 5.22 | 5.01 |  |  | < 4.60 |  | < 4.60 |  |  | < 4.60 |  |  | 4.77 | 4.62 | < 4.60 | 5.17 |  |  |
| CC(C)CCC[C@@H](C)[C@H]1CC[C@H]2[C@@H]3CCC4=CC(=O)CC[C@]4(CO[C@@H]4O[C@H](CO)[C@@H](O)[C@H](O)[C@H]4O)[C@H]3CC[C@]12C | 5.46 | 5.90 | 5.89 | 5.71 | inactive | 6.3 | 5.86 | < 4.40 | 6.03 | < 4.40 | 25 (≈ 44.4 µM) | 5.50 | inactive | inactive | 5.90 | 5.47 | 5.88 | 6.07 |  | inactive |
| CC(C)CCC[C@@H](C)[C@H]1CC[C@H]2[C@@H]3CCC4=CC(=O)CC[C@]4(CO)[C@H]3CC[C@]12C | 5.71 |  | 6.00 |  |  |  |  |  |  |  |  | 4.68 |  |  | 4.65 | 4.81 | 5.30 | 5.40 |  |  |
